# UHRF1 binding = UHRF1 methylated DNA binding inhibitors, primary screen, counter-screen for MBD2 inhibitor project, biochemical, TR-FRET, human UHRF1, single concentration; AID 687016, 2013; UHRF1 binding to methylated oligo; 370,000 compounds, 0.75% hits; inhibition, % at 4.4 µM; E3 ubiquitin-protein ligase UHRF1 (Homo sapiens), Q96T88; in the data active = inhibition above about 21%;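 note: UHRF1 SRA domain binding a hemimethylated CpG hairpin DNA probe; 0% = median of test compound wells and 100% = reference inhibitor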
# TDP2 absorb = human TDP2 enzyme inhibitors, primary screen, biochemical, epi absorbance, recombinant enzyme; Tyrosyl-DNA phosphodiesterase 2 (Homo sapiens), O95551; T5PNP hydrolysis, p-nitrophenol absorbance 415 nm; inhibition, % at 12.8 µM; 370,000 compounds, 0.34% hits; AID 720702, 2013;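 active = inhibition above the mean of all tested compounds plus 3 SD, set per campaign, cut at about 25% in these data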;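 note: 0% = DMSO with enzyme and 100% = buffer with substrate but no TDP2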
# Target sequence (O95551 whole entry, looked up): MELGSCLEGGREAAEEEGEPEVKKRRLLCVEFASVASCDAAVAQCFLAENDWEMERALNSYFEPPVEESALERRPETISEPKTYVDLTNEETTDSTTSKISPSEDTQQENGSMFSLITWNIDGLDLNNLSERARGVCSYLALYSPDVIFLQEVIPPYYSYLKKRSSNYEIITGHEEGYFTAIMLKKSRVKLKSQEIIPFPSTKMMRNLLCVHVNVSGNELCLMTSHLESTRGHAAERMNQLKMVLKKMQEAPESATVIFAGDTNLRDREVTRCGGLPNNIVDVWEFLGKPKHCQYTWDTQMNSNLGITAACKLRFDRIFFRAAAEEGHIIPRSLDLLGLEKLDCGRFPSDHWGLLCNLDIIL
#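 System – recombinant human TDP2 · Quantity – TDP2 enzyme at 120 nM final · Doses – single concentration, 12.8 µM nominal, with 1% DMSO · Incubation – 2 h at 37 °C · Measured by – epi absorbance of p-nitrophenol freed from T5PNP by hydrolysis · Read-out – % inhibition relative to enzyme-containing and enzyme-free wells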
# ARFGAP1 inh = inhibitors of rat ARFGAP1 GAP activity, primary screen, biochemical, fluorescence polarization, GDP tracer; 360,000 compounds, 0.26% hits; AID 651572, 2012; inhibition, % at 16.5 µM; Arfgap1-stimulated ARF1 GTP hydrolysis, GDP FP detection;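 active = inhibition above a per-plate limit, mean inhibition of low control wells plus 3 SD, cut at about 25% in these data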;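 note: 0% = DMSO wells with enzyme and 100% = wells lacking Arfgap1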
# Target sequence (Q62848 1-136 limits assumed): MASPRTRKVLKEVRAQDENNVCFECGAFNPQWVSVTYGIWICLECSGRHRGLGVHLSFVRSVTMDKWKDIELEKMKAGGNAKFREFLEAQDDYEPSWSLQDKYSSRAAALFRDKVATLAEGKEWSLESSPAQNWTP
#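 Material: rat Arfgap1 catalytic domain, aa 1-136; also added: human ARF1(Δ1-17)-GTP substrate; compound dosing: one concentration, 16.5 µM, DMSO 1.26%; incubation: GTP hydrolysis reaction 2 h at 25 °C; measured by: Tracer-displacement fluorescence polarization with EDTA stop, 620/688 nm; evaluation: % inhibition from polarization; repeats: one replicate per compound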
# ASAP1 GAP inh = inhibitors of human ASAP1 ArfGAP activity, primary screen, biochemical, fluorescence polarization | ASAP1-stimulated ARF1 GTP hydrolysis, GDP FP detection | inhibition, % at 16.5 µM | 360,000 compounds, 0.19% hits | AID 624377, 2012 | Arf-GAP with SH3 domain, ANK repeat and PH domain-containing protein 1 (Homo sapiens), …; in the data active = inhibition above about 25%;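 note: 0% = vehicle with enzyme and substrate and 100% = no enzyme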
# MBD2 DNA inh = inhibitors of MBD2 binding to methylated DNA, primary screen, biochemical, TR-FRET, DNA-binding domain, human | 370,000 compounds, 0.31% hits | MBD2 binding to methylated oligonucleotide | AID 686964, 2013 | inhibition, % at 4.4 µM | Methyl-CpG-binding domain protein 2 (Homo sapiens), Q9UBB5; in the data active = inhibition above about 13%
# LEDGF integ inh = blockers of LEDGF/p75-dependent integrase strand transfer – biochemical, TR-FRET, high throughput, primary screen | 370,000 compounds, 0.64% hits | HIV-1 integrase (with human LEDGF/p75) | inhibition, % at 3.7 µM | AID 743269, 2014 | TR-FRET IN-LEDGF/p75 DNA integration, Eu/Cy5;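 active = inhibition above the screen-wide mean plus 3 SD, cut at about 13% in these data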;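 note: signal is the Cy5 over europium emission ratio at 671 and 618 nm; 0% = plate median of compound wells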
# Active calls of the source: *; . = no result shown. An excerpt weighted towards active compounds, which were near 2% of everything screened.
SMILES,UHRF1 binding,TDP2 absorb,ARFGAP1 inh,ASAP1 GAP inh,MBD2 DNA inh,LEDGF integ inh
CCOC(=O)C1CCN(C(=O)C(C)Sc2ccc(Cl)cc2)CC1 (centres undefined),23.4*,8.9,-8.9,-4.9,8.6,6.7
O=c1c(CO)cc(CO)cc(CO)c1O,-1.2,-2.7,5.8,-4.3,-2.0,-3.6
CCOC(=O)CC[C@@]1(C(=O)OCC)C[C@@H](CC(=O)NCCCOC)C(=O)N2CCCC=C21,-1.5,1.1,.,.,1.2,-3.9
CC(C)OC(=O)C(C)(C)Oc1ccc(C(=O)c2ccc(Cl)cc2)cc1,-1.8,8.8,7.0,-4.7,-3.8,-0.4
CCN(CC)c1ccc(C(=S)N2CCN(c3ccccc3)CC2)cc1,21.0*,15.6,4.4,7.4,6.6,-0.1
COc1ccc(/C=N/NC(=O)CN(Cc2ccccc2)S(=O)(=O)c2ccc3c(c2)OCCO3)cc1,-0.3,1.3,6.0,5.4,4.0,2.5
CN(C)S(=O)(=O)c1ccc(Cl)c(C(=O)Nc2nc3ccccc3[nH]2)c1,39.0*,2.5,8.0,9.1,2.0,-1.9
CCOc1ccc(/C=C2\SC(=S)N(CC(=O)N(CCO)C(C)(C)C)C2=O)cc1,34.7*,7.4,2.2,8.7,4.3,-1.8
CC(C)(C)N(Cc1cn(CC2CCCCC2)nn1)S(=O)(=O)c1ccc(F)cc1Br,-2.2,-8.5,.,.,1.0,6.8
COC(=O)c1c(C(=O)OC)c(C)n(Cc2ccco2)c1C,12.6,9.9,3.3,-14.0,5.4,0.1
CCC(=O)Nc1ccc2c(c1)C(=O)N(C)[C@@H]1CC[C@@H](CC(=O)NCCN3CCCCC3)O[C@H]1CO2,4.2,0.5,.,.,1.1,0.2
CC(C)CNC(=O)C(=O)NC1CCCC1,21.0*,0.8,10.0,1.0,5.0,3.3
CCC(NC(=O)c1ccc2c(ccn2Cc2cccc(-c3ccccc3C(=O)O)c2)c1)c1ccccc1 (centres undefined),3.7,-8.8,.,.,11.3,-3.1
COCOc1cccc(CN2CCC(C)(Oc3ccc(C(C)=O)cc3)C2)c1 (centres undefined),1.4,-2.8,8.3,-1.4,1.6,-0.9
CC1(C)C2CCC1(C)C(NC(=O)/C=C/c1ccccc1)C2 (centres undefined),25.4*,-4.3,-4.7,9.7,-5.4,-2.0
COC(=O)CCCn1cc(CN2CC(N3CCN(C)CC3)CS2(=O)=O)nn1 (centres undefined),24.1*,-3.2,-2.5,4.9,8.1,5.0
COc1cc2cccc(OC)c(=O)c2c(O)c1OC,-6.0,4.7,-4.4,-9.2,-8.5,-8.0
C=CCN1C(=O)[C@@H](CC(=O)NCCc2ccccc2OC)[C@]2(C(=O)OCC)CCCCC/C=C/12,-0.1,6.7,.,.,1.8,-1.7
COC(=O)C1=NNC2C(=O)N(C3CCCCC3)C(=O)C12 (centres undefined),25.8*,-5.5,0.3,1.9,10.6,-1.0
Cc1ccc(S(=O)(=O)NC(C)C(c2cccs2)N2CCOCC2)cc1 (centres undefined),38.9*,3.3,-0.7,3.3,-6.7,1.8
COC(=O)c1ccc(CSc2nnc(NC(=O)C3CCCO3)s2)cc1 (centres undefined),-0.2,7.8,0.0,10.4,-1.4,-0.9
CCN(CC)C(=S)SC1=CCS(=O)(=O)C1,25.9*,-1.5,4.8,-10.7,7.3,5.5
Cc1cc(C)cc(NC(=O)c2sc3nc4n(c(=O)c3c2C)CCC4)c1,2.1,4.4,-1.1,9.7,-3.5,0.4
Cc1nc2ccccc2c(=O)n1/N=C/c1ccccc1O,-0.4,5.4,3.5,-19.0,0.4,0.8
Cc1cc(NC(=O)c2ccco2)ncc1NC(=O)CCc1ccccc1,-3.3,-12.1,-1.4,8.6,-2.6,-0.7
SMILES,UHRF1 binding,TDP2 absorb,ARFGAP1 inh,ASAP1 GAP inh,MBD2 DNA inh,LEDGF integ inh
CN(CC(=O)Nc1ccc(N2CCOCC2)cc1)C(=O)CCc1ccccc1Cl,7.8,-2.0,-16.0,0.7,3.3,0.2
Cc1ccc(-n2c(SCC(=O)C(C)(C)C)nnc2-c2cccc(C)c2)cc1,1.3,1.9,.,.,2.3,1.1
C=CCN1C(=O)[C@H](CC(=O)N2CCSCC2)[C@@]2(C(=O)OCC)CCCC=C12,-5.0,-0.4,.,.,-5.8,7.5
S=C(NCc1ccccc1)NCc1ccco1,0.8,0.6,13.1,6.2,-5.1,-1.6
CN1CCN(CCCCOc2ccc(F)cc2)CC1,21.8*,8.9,0.3,-2.5,12.0,3.8
COC(=O)[C@]12C[C@H](CC(=O)N3CCSCC3)C(=O)N(Cc3cccc4ccccc34)C1=C[C@H](C(C)C)O[C@@H]2C1CC1,0.8,-5.2,.,.,-1.6,-1.6
Cc1ccccc1N/C(SCc1ccc(Cl)cc1)=C(/C#N)C(=O)NCc1ccco1,21.6*,-1.0,8.3,-3.3,6.0,3.3
CCN(C1CCCCC1)S(=O)(=O)c1ccc(OC)c(C)c1,23.9*,5.2,9.5,-10.3,7.7,-0.7
CCCCN1C(=O)C(=O)NC[C@@H]1CC1CCCCC1,48.2*,-3.7,15.4,2.6,10.1,6.4
COc1cc2c(c(OC)c1OC)-c1ccc(NC(=O)c3ccc(F)cc3)c(=O)cc1[C@@H](NC(C)=O)CC2,21.2*,19.1,1.9,-0.6,7.7,6.6
Cc1ccc(CCNC(=O)CCS(=O)(=O)c2ccc(Br)cc2)cc1,23.9*,7.8,-6.8,8.5,8.2,4.0
C[C@@H]1[C@@H](O)C[C@@]2(C[C@H](O)c3ccccc3O2)O[C@H]1c1ccccc1,-0.2,-10.5,.,.,-1.6,-3.1
CC1(c2nnnn2-c2ccc3c(c2)OCCO3)CSCC(=O)N1CCc1c[nH]c2ccccc12 (centres undefined),0.4,2.5,.,.,5.4,0.3
COc1cccc(CN2CC(C(=O)N(C)Cc3nc4ccc(F)cc4[nH]3)CCC2=O)c1 (centres undefined),24.6*,1.5,-1.1,0.1,-0.1,-0.4
CCc1sc(C(=O)NCCc2ccc(S(N)(=O)=O)cc2)cc1Br,21.1*,-10.1,-1.6,-3.5,4.8,2.9
CC(=O)NC1C(=O)N(CCN2CCOCC2)c2ccc(Cl)cc21 (centres undefined),-1.6,5.7,3.8,3.8,1.7,16.2*

# Screens deposited in PubChem by The Scripps Research Institute Molecular Screening Center.
